# Test results as given in ChEMBL document CHEMBL4513216, “Probing the Open Global Health Chemical Diversity Library for Multistage-Active Starting Points for Next-Generation Antimalarials” (ACS Infect Dis, 2020).
# Test: Toxicity liver stage against HepG2, at 10uM
# Type: cell-based
# Design: test concentration 10 uM, cell line HepG2-A16-CD81EGFP
# Settings: human, HepG2-A16-CD81EGFP cells; read-out: INHIBITION
# Method in brief: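 Uninfected HepG2-A16-CD81EGFP cells, 3 × 10^3 per well, 1536-well, plated on prespotted compound at 10 μM final, parasite-free screening media added to match infected plates; puromycin 10 μM positive, DMSO 0.5% negative; run in parallel with 48 h PbLuc assay at 37 °C, 5% CO2; viability by CellTiter-Glo luminescence, normalized to controls.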
row,SMILES,cytotoxicity at 10 µM
1,CC(C)Oc1cccc(C(=O)C2CCCN(C(=O)c3ccccn3)C2)c1 (configuration not stated),-7.67%
2,Cc1noc([C@@H]2C[C@H](NC(=O)Nc3ccccc3)CN2C)n1,-1.89%
3,COC(=O)Nc1nc2c(s1)CN(C(=O)NCc1cccs1)CC2,3.89%
4,Cn1c(=O)n(C)c2cc(NS(=O)(=O)Cc3ccccc3)ccc21,-4.62%
5,COc1ccc(C)cc1-c1csc(N)c1C#N,-5.18%
6,Cc1nn(C)cc1-c1cc(C(F)F)nc2sc(C(N)=O)c(N)c12,2.6%
7,CCOC(=O)C1CCCN(c2nccc(-n3nc(C)cc3C)n2)C1 (configuration not stated),-11%
8,CCn1ncc(CN(C)C(=O)c2cc(C(F)(F)F)n(C)n2)c1C,3.87%
9,Clc1cccc(-n2cnnn2)c1N1CCOCC1,9.43%
10,COc1cc(C2SCC(=O)Nc3[nH]ncc32)c(OC)c2c1OCO2 (configuration not stated),6.63%
11,Cc1ccncc1CN1CCOCC1c1[nH]ncc1C (configuration not stated),1.78%
12,Cn1cc(CN2CCCC(n3c(=O)oc4ccccc43)C2)cn1 (configuration not stated),-0.18%
13,NC(=O)CS(=O)(=O)Cc1ccc(F)cc1,-3.71%
14,CC(C(=O)NCC(C)(C)c1ccc2c(c1)OCCO2)n1cncn1 (configuration not stated),13.8%
15,Cc1ccc(-c2ncc(CN3CCN(C(=O)N(C)C)CC3)s2)o1,-3.25%
16,CCc1nnc(NC(=O)NCCN(C)C(=O)OC(C)(C)C)s1,-1.6%
17,CC(=O)NCc1ccc(C(=O)N2CCCc3c(F)ccc(C)c32)o1,-0.883%
18,COCC(C)NC(=O)N(C)Cc1cc(C)on1 (configuration not stated),6.27%
19,CCOC1CCN(C(=O)NCc2cccc(-n3cccn3)c2)CC1,0.944%
20,O=S(=O)(NCCc1cn2ccccc2n1)N1CCOCC1,-3.98%
21,COc1ccc(CCNC(=O)c2ccc(=O)n(C)c2)c(Cl)c1,-10.3%
22,CC(C)n1ccc(C(=O)OCC2CC(=O)N(Cc3ccccc3)C2)n1 (configuration not stated),0.379%
23,CCOCC(=O)Nc1ccc(N2CCSCC2)cc1C,9.53%

row,SMILES,cytotoxicity at 10 µM
1,COc1cccc(CNc2nc(N3CCOCC3)ns2)c1OC,-2.76%
2,c1csc(-c2cc(CN3CCN(c4cnccn4)CC3)no2)c1,-0.523%
3,CCC1CCCCN1CCc1ccncc1 (configuration not stated),2.4%
4,Cc1cc(Nc2ccc3c(c2)CC(=O)N3)nc(C(C)C)n1,3.67%
5,COC(=O)c1cc(OC)ccc1NCC(=O)NCC(=O)N1CCCC1,0.431%
6,CN(C)CCNC(=O)Cc1cccc(I)c1,-3.23%
7,COC(=O)CCNC(=O)c1nnn(-c2ccc(F)cc2)c1C1CC1,-12.1%
8,COc1ccnc(N2CCN(C(=O)c3csnn3)CC2)n1,-0.581%
9,COCCOCC(=O)N1CCc2cc(Cl)cc(Cl)c2C1,1.4%
10,N#Cc1ccc(F)c(CNC(=O)NC(CO)c2ccccc2)c1 (configuration not stated),4.16%
11,CCc1nnc(C2Cc3ccccc3CN2Cc2ncc(Cl)n2C)o1 (configuration not stated),12.5%
12,CC(C(=O)Nc1ccnn1C(C)C)N1CCc2nn(C)c(=O)cc2C1 (configuration not stated),3.95%
13,Cc1noc(CN(Cc2cccc(C#N)c2)Cc2cccs2)n1,3.8%
14,O=C(CN1CCCC1CC(=O)c1ccccc1)NCc1ccccn1 (configuration not stated),1.39%
15,CN(C)C(=O)C1CCCN1c1ccnc2ccsc12 (configuration not stated),-16.8%
16,COCc1nc(CNC2CCCc3c2cnn3C(C)(C)C)cs1 (configuration not stated),-1.62%
17,Cc1cc(CN(C)Cc2ncc(-c3cccs3)o2)no1,11%
18,COc1cc(F)ccc1N1CCN(Cc2nnc(C3CC3)o2)CC1,14.8%
19,COCC(C)(CCO)NC(=O)Nc1c(F)cccc1Br (configuration not stated),3.79%
20,Cn1cc(C2CCCN2CCCn2c(=O)oc3ccccc32)cn1 (configuration not stated),5.63%
21,Cn1cc(CNc2cnn(CCO)c2)c(-c2ccncc2)n1,1.56%
22,O=C(CN1CCCC1Cn1cccn1)NC1CCOCC1 (configuration not stated),-23.2%
23,O=C(CCNC(=O)c1ccccc1N1CCOCC1)NC1CCCC1,-17.8%

row,SMILES,cytotoxicity at 10 µM
1,COCC(=O)N1CC[C@@H]2O[C@H](COCc3csc(C)n3)CC[C@@H]21,-85.8%
2,O=C(N1CCCC1)N1CCCC2(CCN(c3ccsc3)C2=O)C1 (configuration not stated),-74.1%
3,O=C(O)c1cnc(-c2cccc3c2CCNC3)c(Cl)c1,8.97%
4,COc1cccc(N2CCN(C(=O)C(O)CC(C)C)CC2=O)c1 (configuration not stated),-14.7%
5,CN(C)Cc1nnc(C2CCN(c3ncccc3Cl)CC2)n1C1CC1,-2.57%
6,COCCN(Cc1cnn(C)c1)C(=O)C1CCCN(C2CCOCC2)C1 (configuration not stated),4.76%
7,CN(Cc1cc(-c2cccnc2)no1)C(=O)[C@@H]1CSCN1C,0.66%
8,CC(=O)NC1CCN(c2cc(C3CCNCC3)nc(C)n2)C1 (configuration not stated),-1.92%
9,Cc1nonc1C1CCCN1C(=O)c1cc2n(n1)CCCN(C(C)C)C2 (configuration not stated),-10%
10,CN1CC2(CCCN(Cc3nnc(-c4ccco4)o3)CC2)OC1=O (configuration not stated),-6.12%
11,Cc1cc(C(=O)N2CC[C@@]3(O)CCN(C(=O)N4CCCC4)C[C@H]3C2)no1,-6.74%
12,Cc1noc(CN(C)C(=O)c2n[nH]c(N)c2-c2ccccc2)n1,-2.14%
13,CC[C@H]1CN(C(=O)c2cnc(N3CCN(C)CC3)nc2C)CC[C@@]1(C)O,-4.15%
14,NC(=O)C1CCN(CC(=O)N(Cc2ccccc2)Cc2nccs2)CC1,-5.08%
15,CCN(C)S(=O)(=O)NCC1CCCN(Cc2ccccc2F)C1 (configuration not stated),-1.22%
16,Cc1cccc(CN(C(=O)CCn2cncn2)C(C)C)c1,8.32%
17,CCN1CC(C(=O)N2CC(Oc3ccccc3Cl)C2)CCC1=O (configuration not stated),-8.62%
18,COc1cccc2ncn(C(C)Cn3cccn3)c(=O)c12 (configuration not stated),1.37%
19,CCc1cc(C(=O)NCC2CCN(Cc3cccc(C)n3)C2)on1 (configuration not stated),7.69%
20,CC(=O)c1cc(CN2C[C@@H](CN3CCCC3)[C@@H](CO)C2)n(C)c1,4.92%
21,Cc1occc1C(=O)N1CCC2(CCCN(CC3CC3)C2=O)C1 (configuration not stated),-4.58%
22,CSc1ncc(C(=O)NCc2cc3n(n2)CCCN(CC(C)C)C3)cn1,5.89%
23,Cc1c[nH]c(CN2CC[C@@]3(O)CCN(C(=O)C4CCC4)C[C@H]3C2)n1,1.27%

row,SMILES,cytotoxicity at 10 µM
1,COc1cccc(OCC2CCCN(Cc3ccncc3)C2)c1 (configuration not stated),-7.66%
2,CSCc1noc(CN2CC(Cc3ccccc3)CC2=O)n1 (configuration not stated),-0.404%
3,O=C1OC2(CCNCC2)CN1CC(=O)N1CCCC1c1nccs1 (configuration not stated),-4.92%
4,Cc1ccccc1CN(CCN(C)C)Cc1ccccc1C(=O)O,-1.97%
5,O=c1[nH]c(COc2ccccc2Cl)nc2c1CCNC2,1.97%
6,CCCOC1CCCN(C(=O)c2cnc(-c3csc(C)n3)nc2O)C1 (configuration not stated),-1.97%
7,CN(C)C(=O)C1(Oc2ccc(Cl)cc2)CCNCC1,13.7%
8,CC(C)N1CCC(C(=O)N(C)C(C)c2ccon2)CC1 (configuration not stated),5.16%
9,COCC[C@]1(O)CCN(C(=O)CCn2c(C)cccc2=O)C[C@H]1C,3.28%
10,COc1cccc(CN2CCCC(Nc3cccc(F)c3)C2)c1O (configuration not stated),-10.2%
11,CCn1ncnc1C(NC(=O)CC1CCN(C(C)C)CC1)C1CC1 (configuration not stated),8.6%
12,COc1cccc(S(=O)(=O)NC(=O)COC2CCCCC2)c1,-0.502%
13,CCN(C(C)=O)c1nc(CN2CCCCC2Cn2cncn2)cs1 (configuration not stated),-5.4%
14,CCn1cc(CN2CCCN(C(=O)CCc3nccs3)CC2)cn1,-2.53%
15,CCOc1ccc(Cl)c(C(=O)N2CCN(c3ncccn3)CC2)n1,-1.9%
16,CC(=O)N1CCN(Cc2ccc(OCc3nccn3C)cc2)CC1,-2.68%
17,Cn1cnnc1C1CCCN(C(=O)NCc2ccccn2)C1 (configuration not stated),2.83%
18,O=C(NCCn1ccnc1)c1ccn(-c2ccccc2)n1,0.449%
19,CCOCC1CCCN(C(=O)NCc2ccc(-c3ccn[nH]3)cc2)C1 (configuration not stated),-3.25%
20,CSC(C)C(=O)N1CCCN(c2ncccc2C#N)CC1 (configuration not stated),-1.2%
21,Cc1ncc2c(n1)CN(CC(=O)Nc1nccs1)CC2,-0.586%
22,O=C(c1csc(C2CC2)n1)N1CCCC1Cn1cccn1 (configuration not stated),-5.53%
23,CCNc1cc2c(nn1)CCN(C(=O)CCc1c(C)noc1C)C2,-2.47%

row,SMILES,cytotoxicity at 10 µM
1,Cc1nn(C)c(C)c1C1CCCN1C(=O)c1ccc2nnc(C)n2c1 (configuration not stated),-12.2%
2,CC(C)CC(C)N(C)C(=O)c1nc(S(C)(=O)=O)n2ccccc12 (configuration not stated),-9.24%
3,CS(=O)(=O)c1cccc(C(=O)N2CCCC(n3cccn3)C2)c1 (configuration not stated),-8.77%
4,Cc1ncncc1C(=O)N1CCCC1c1c(C)nn(C)c1Cl (configuration not stated),-12.2%
5,CC(C)C(C)NC(=O)Nc1ccc(F)c(C(N)=O)c1 (configuration not stated),-6.54%
6,CCc1nc(CN2CCCC(NCc3nnc(C4CC4)n3C)C2)no1 (configuration not stated),-2.97%
7,O=C(Nc1ccccc1OCC1CCCCO1)c1ccc(O)nc1 (configuration not stated),5.41%
8,CCCOCC(=O)N1CCCN(Cc2csc(CC)n2)CC1,3.78%
9,O=C(O)[C@]12CCCN(Cc3ccccc3)C[C@H]1CN(c1ncccn1)C2,-8.33%
10,Cc1ccc(CN2CCC3(CCN(c4cnn(C)c4)C3=O)C2)s1 (configuration not stated),-70%
11,Cc1nnc(N2CCCC3(CN(Cc4ccc(C)s4)CCO3)C2)o1 (configuration not stated),-14.6%
12,CCS(=O)(=O)N1CCC2(CN(c3ccsc3)C(=O)CN2C)C1 (configuration not stated),7.31%
13,COCCO[C@H]1CCN(C(=O)c2cccnc2)[C@H]1Cc1cnn(C)c1,4%
14,Cc1occc1C(=O)N1CCC2(CCN(Cc3nccs3)C2)CC1,-12.5%
15,O=C(c1ccco1)N1C[C@H]2CCCN(Cc3nccs3)[C@H]2C1,2.32%
16,CCOCC1CN(Cc2csc(C)n2)Cc2nccn2C1 (configuration not stated),5.98%
17,Cn1nnc2c1C(COCc1ccccn1)CN(C(=O)c1ccsc1)C2 (configuration not stated),13.6%
18,Cc1ccc(C(CCNCCN(C)C)C2CCOC(C)(C)C2)cc1 (configuration not stated),3.46%
19,O=C(c1cccnc1-c1ccoc1)N1C[C@@H]2CC[C@H]1C2,6.3%
20,CCCNc1ncc(CN2C[C@@H]3CC[C@H]2CN(C2CCOCC2)C3)cn1,-7.84%
